Measured values as given in ChEMBL document CHEMBL1914412, “Molecular modeling study and synthesis of novel dicationic flexible triaryl guanidines and imidamides as antiprotozoal agents” (Eur J Med Chem, 2011).

Legend:
[1] = tested on: Trypanosoma brucei rhodesiense; test: Antitrypanosomal activity against Trypanosoma brucei rhodesiense STIB900 after 72 hrs using alamar blue staining by microplate fluorometric analysis; type: functional, organism-based; details: STIB900, 72 h
How it was run: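 STIB 900 trypanosome suspension with serial drug dilutions, 37 °C, 5% CO₂, 72 h; Alamar Blue added and incubation continued 2–4 h. Two independent runs, each in duplicate.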

[2] = Ratio of IC50 for compound to IC50 for pentamidine for rat L6 cells; type: cell-based; details: read-out: Ratio IC50
[3] = tested on: Nucleic Acid; test: Binding affinity to poly(dA-dT) DNA assessed as change in melting temperature at compound/polynucleotide ratio 0.3 in MES10 buffer by spectrophotometry; type: nucleic-acid assay
[4] = tested on: L6; test: Cytotoxicity against rat L6 cells after 72 hrs by alamar blue staining-based microplate fluorometric analysis; type: cell-based; details: L6, 72 h
[5] = Selectivity index, ratio of IC50 for Trypanosoma brucei rhodesiense STIB900 to IC50 for Plasmodium falciparum K1; type: functional
[6] = tested on: Plasmodium falciparum; test: Antiplasmodial activity against Plasmodium falciparum K1 infected in human red blood cells assessed as [3H]hypoxanthine incorporation after 48 hrs by liquid scintillation counting; type: functional, organism-based
[7] = tested on: Plasmodium falciparum; test: Ratio of IC50 for pentamidine to IC50 for compound for Plasmodium falciparum K1; type: functional

Row | SMILES | IC50 [1] | ΔTm [3] | IC50 [6] | selectivity ratio [2] | IC50 [4] | Ratio IC50 [5] | Ratio IC50 [7]
1 | N=C(Nc1ccc(Oc2ccc(Oc3ccc(NC(=N)C4CCCCC4)cc3)cc2)cc1)C1CCCCC1 | 427 nM | 2.1 °C | 259 nM | 1.5 | 3100 nM | 1.6 | –
2 | N=C(Nc1ccc(Oc2cccc(Oc3ccc(NC(=N)c4ccccc4)cc3)c2)cc1)c1ccccc1 | 1040 nM | 2 °C | 251 nM | 0.43 | 900 nM | 4.2 | –
3 | N=C(Nc1ccc(Oc2ccc(Oc3ccc(NC(=N)c4ccc(-c5ccccc5)cc4)cc3)cc2)cc1)c1ccc(-c2ccccc2)cc1 | 612 nM | 0.1 °C | 63.3 nM | 60 | > 120000 nM | 9.6 | –
4 | N=C(Nc1ccc(Oc2ccc(Oc3ccc(NC(=N)c4ccccc4)cc3)cc2)cc1)c1ccccc1 | 863 nM | 5 °C | 71.5 nM | 1.3 | 2800 nM | 12.1 | –
5 | CC(C)(C)c1ccc(C(=N)Nc2ccc(Oc3cccc(Oc4ccc(NC(=N)c5ccc(C(C)(C)C)cc5)cc4)c3)cc2)cc1 | 2780 nM | 0 °C | 627 nM | 39 | 81400 nM | 4.4 | –
6 | N=C(Nc1ccc(Oc2cccc(Oc3ccc(NC(=N)c4ccc(-c5ccccc5)cc4)cc3)c2)cc1)c1ccc(-c2ccccc2)cc1 | 82300 nM | 0 °C | 4700 nM | 4.3 | 9100 nM | 17 | –
7 | CC(C)(C)c1ccc(C(=N)Nc2ccc(Oc3ccc(Oc4ccc(NC(=N)c5ccc(C(C)(C)C)cc5)cc4)cc3)cc2)cc1 | 400 nM | 0 °C | 60 nM | 0.71 | 1500 nM | 6.7 | –

Now from value to molecule, other results behind:

Row | IC50 [1] | ΔTm [3] | IC50 [6] | SMILES | selectivity ratio [2] | IC50 [4] | Ratio IC50 [5] | Ratio IC50 [7]
8 | 160 nM | 0 °C | 17.2 nM | CC(C)/N=C(\N)Nc1ccc(Oc2ccc(Oc3ccc(N/C(N)=N/C(C)C)cc3)cc2)cc1.Cl.Cl | 9.3 | 19600 nM | 9.3 | 2.7
9 | 395 nM | 0 °C | 307 nM | N=C(Nc1ccc(Oc2cccc(Oc3ccc(NC(=N)C4CCCCC4)cc3)c2)cc1)C1CCCCC1 | 1.9 | 3900 nM | 1.3 | –
10 | 155 nM | 0 °C | 38.2 nM | CC(C)/N=C(\N)Nc1ccc(Oc2cccc(Oc3ccc(N/C(N)=N/C(C)C)cc3)c2)cc1.Cl.Cl | 39 | 82100 nM | 4.1 | 1.2
11 | 155 nM | 0.8 °C | 14.1 nM | C/N=C(/N)Nc1ccc(Oc2ccc(Oc3ccc(N/C(N)=N/C)cc3)cc2)cc1.Cl.Cl | 27 | 57300 nM | 11 | 3.3
12 | 151 nM | 2.1 °C | 26.5 nM | N=C(N)Nc1ccc(Oc2ccc(Oc3ccc(NC(=N)N)cc3)cc2)cc1 | 5.5 | 11600 nM | 5.7 | –
13 | 318 nM | 0.1 °C | 21.5 nM | C/N=C(\N)Nc1ccc(Oc2cccc(Oc3ccc(N/C(N)=N/C)cc3)c2)cc1.Cl.Cl | 22 | 45700 nM | 14.8 | 2.2
14 | 171 nM | 1.1 °C | 27 nM | N=C(N)Nc1ccc(Oc2cccc(Oc3ccc(NC(=N)N)cc3)c2)cc1 | 5 | 10600 nM | 6.3 | –
